In brackets after ≈: the same amount, converted by molar mass.
Legend:
[1] = Oral pharmacokinetics / bioavailability in rats; assay type: in vivo; conditions: male, Sprague-Dawley, rat, plasma, 4 mg/kg
In short: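 Male SD rats (250 ± 50 g), fasted 12 h with water, randomised to groups, n = 6. Test compound or its cyclodextrin/CD-MOF formulations were suspended in 0.5% CMC-Na and given orally at 4 mg/kg (as parent). Orbital blood was taken into heparin at 0–24 h, and plasma stored at −80 °C. Progesterone internal standard, acidified-acetonitrile precipitation, HPLC–MS/MS MRM positive ion (m/z 319.2 → 273.2). PK by […] analysis; mean ± SD.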

[2] = Apparent solubility in vitro; assay type: physicochemical; conditions: thermodynamic from solid; for solubility at 2 h: 25 °C
[3] = azilsartan loaded in CD-MOF; cited from earlier work
[4] = azilsartan loaded in CD-MOF, SD rats; cited from earlier work

Compound `C[C@@]12CC[C@@H]3[C@@](CC[C@H]4[C@@]3(C)CCC[C@@]4(C)C(=O)O)(CC1=O)C2` [STV, Isosteviol] has an AUC(0-t) [1] of 590 ng·h/mL, a Cmax [1] of 61 ± 39 ng/mL and a Tmax [1] of 3.01 h. The solubility at 2 h ([2]; pH 1, simulated gastric fluid) was < 0.02 µg/mL, the solubility at 2 h ([2]; pH 4.5, aqueous buffer) was < 0.02 µg/mL and the solubility at 2 h ([2]; pH 6.8, aqueous buffer) was 20.1 µg/mL (≈ 63 µM). The solubility ([2]; KOH solution, pH 11, aqueous buffer) was 240 µg/mL (≈ 753 µM) and the solubility at 2 h ([2]; distilled water, water) was 0.13 µg/mL (≈ 0.407 µM).

In the case of `CCOc1nc2cccc(C(=O)O)c2n1Cc1ccc(-c2ccccc2-c2noc(=O)[nH]2)cc1` [azilsartan], the “apparent solubility, times of the API” value [3] is listed as 340 times and the “bioavailability, times that of API” value [4] is listed as 9.7 times.

— publication PMC8463510 (Acta Pharmaceutica Sinica. B, 2021)
